Assay results: ChEMBL document CHEMBL3588850, “Multivalent Amino Sugars to Recognize Different TAR RNA Conformations” (Medchemcomm, 2014)
pIC50: −log10 of the molar value. Activity calls are given as the source filed them. No cut-off for these calls is given here.

Columns and labels:
Nucleic Acid [1] = experiment: Binding affinity to wild type HIV1 TAR RNA at pH 6.8 by ethidium bromide displacement assay; assay type: nucleic-acid assay, Human immunodeficiency virus 1
Method in brief: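 TAR RNA (200 nM/strand) and EtBr (5 μM) in 100 mM KCl, 10 mM SC, 0.5 mM EDTA, pH 6.8, titrated with ligand aliquots (at most 4% v/v). Fluorescence excited at 545 nm and read at 610 nm. IC50 is the ligand concentration that displaces 50% of EtBr, taken from a sigmoidal fit of fraction displaced versus log ligand concentration.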

Nucleic Acid [2] = experiment: Binding affinity to HIV1 TAR RNA bulgeless mutant at pH 6.8 by ethidium bromide displacement assay; assay type: nucleic-acid assay, Human immunodeficiency virus 1
Method in brief: (§1)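 Synthetic 2′-ACE-protected TAR RNA, deprotected, heated 98 °C 5 min, then ice-cooled 15 min. TAR RNA at 200 nM/strand with ethidium bromide 5 μM in 100 mM KCl, 10 mM SC, 0.5 mM EDTA, pH 6.8. Ligand added stepwise, ≤4% v/v. Excitation 545 nm, emission 580–660 nm, intensity at 610 nm normalized. IC50 from sigmoidal fit of fraction EtBr displaced vs log ligand; association constants from Scatchard analysis.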

Nucleic Acid [3] = experiment: Binding affinity to HIV1 TAR RNA tetraloop mutant at pH 6.8 by ethidium bromide displacement assay; assay type: nucleic-acid assay, Human immunodeficiency virus 1; method in brief: as §1
Nucleic Acid [4] = experiment: Binding affinity to HIV1 TAR RNA bulgeless tetraloop mutant at pH 6.8 by ethidium bromide displacement assay; assay type: nucleic-acid assay, Human immunodeficiency virus 1; method in brief: as §1
Nucleic Acid [5] = experiment: Binding affinity to HIV1 TAR RNA U3 bulge mutant at pH 6.8 by ethidium bromide displacement assay; assay type: nucleic-acid assay, Human immunodeficiency virus 1; method in brief: as §1
Nucleic Acid [6] = experiment: Binding affinity to wild type HIV1 TAR RNA assessed as association constant at pH 6.8 by ethidium bromide displacement assay based Scatchard analysis method; assay type: nucleic-acid assay; conditions: Human immunodeficiency virus 1
Method in brief: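 Ethidium bromide displacement: 5 μM EtBr with TAR RNA at 200 nM/strand (under 20% of EtBr bound) in 100 mM KCl, 10 mM SC, 0.5 mM EDTA, pH 6.8. Ligand added in concentrated aliquots, at most 4% v/v. Excitation 545 nm, emission 580–660 nm, intensity at 610 nm. Association constant obtained by Scatchard analysis of the titration data.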

Nucleic Acid [7] = experiment: Binding affinity to HIV1 TAR RNA bulgeless mutant assessed as association constant at pH 6.8 by ethidium bromide displacement assay based Scatchard analysis method; assay type: nucleic-acid assay; conditions: Human immunodeficiency virus 1; method in brief: as §1
Nucleic Acid [8] = experiment: Binding affinity to HIV1 TAR RNA tetraloop mutant assessed as association constant at pH 6.8 by ethidium bromide displacement assay based Scatchard analysis method; assay type: nucleic-acid assay; conditions: Human immunodeficiency virus 1; method in brief: as §1
Nucleic Acid [9] = experiment: Binding affinity to HIV1 TAR RNA bulgeless tetraloop mutant assessed as association constant at pH 6.8 by ethidium bromide displacement assay based Scatchard analysis method; assay type: nucleic-acid assay; conditions: Human immunodeficiency virus 1; method in brief: as §1
Nucleic Acid [10] = experiment: Binding affinity to HIV1 TAR RNA U3 bulge mutant at assessed as association constant at pH 6.8 by ethidium bromide displacement assay based Scatchard analysis method; assay type: nucleic-acid assay; conditions: Human immunodeficiency virus 1; method in brief: as §1
Nucleic Acid [11] = experiment: Induction of conformational changes in wild type HIV1 TAR RNA assessed as changes in 210 to 220 nm region using 1 molar equivalents of compound at pH 6.8 by CD spectroscopy; assay type: nucleic-acid assay; conditions: Human immunodeficiency virus 1
Nucleic Acid [12] = experiment: Induction of conformational changes in wild type HIV1 TAR RNA assessed as increase in intensity in 265 nm region using 1 molar equivalents of compound at pH 6.8 by CD spectroscopy; assay type: nucleic-acid assay; conditions: Human immunodeficiency virus 1

SMILES	pIC50 (Nucleic Acid [1])	pIC50 (Nucleic Acid [2])	pIC50 (Nucleic Acid [3])	pIC50 (Nucleic Acid [4])	pIC50 (Nucleic Acid [5])	K (Nucleic Acid [6])	K (Nucleic Acid [7])	K (Nucleic Acid [8]) [×10⁷ /M]	K (Nucleic Acid [9]) [×10⁷ /M]	K (Nucleic Acid [10]) [×10⁶ /M]	Activity (Nucleic Acid [11])	Activity (Nucleic Acid [12])
NC[C@@H]1O[C@H](O[C@H]2[C@@H](O)[C@H](O[C@@H]3[C@@H](O)[C@H](N)C[C@H](N)[C@H]3O[C@H]3O[C@H](CN)[C@@H](O)[C@H](O)[C@H]3N)O[C@@H]2Cn2cc(COCCCCCCCCOCc3cn(C[C@H]4O[C@@H](O[C@@H]5[C@@H](O)[C@H](N)C[C@H](N)[C@H]5O[C@H]5O[C@H](CN)[C@@H](O)[C@H](O)[C@H]5N)[C@H](O)[C@@H]4O[C@H]4O[C@@H](CN)[C@@H](O)[C@H](O)[C@H]4N)nn3)nn2)[C@H](N)[C@@H](O)[C@@H]1O	6.81	6.97	6.73	6.97	6.63	7.6 ×10⁶ /M	6.8 ×10⁷ /M	1.4	7.2	4.8		
NC[C@@H]1O[C@H](O[C@H]2[C@@H](O)[C@H](O[C@@H]3[C@@H](O)[C@H](N)C[C@H](N)[C@H]3O[C@H]3O[C@H](CN)[C@@H](O)[C@H](O)[C@H]3N)O[C@@H]2Cn2cc(CCCCc3cn(C[C@H]4O[C@@H](O[C@@H]5[C@@H](O)[C@H](N)C[C@H](N)[C@H]5O[C@H]5O[C@H](CN)[C@@H](O)[C@H](O)[C@H]5N)[C@H](O)[C@@H]4O[C@H]4O[C@@H](CN)[C@@H](O)[C@H](O)[C@H]4N)nn3)nn2)[C@H](N)[C@@H](O)[C@@H]1O	6.84	6.80	6.56	6.67	6.56	2.6 ×10⁷ /M	2.2 ×10⁷ /M		1.2	2.1		
NC[C@@H]1O[C@H](O[C@H]2[C@@H](O)[C@H](O[C@@H]3[C@@H](O)[C@H](N)C[C@H](N)[C@H]3O[C@H]3O[C@H](CN)[C@@H](O)[C@H](O)[C@H]3N)O[C@@H]2Cn2cc(-c3ccc(-c4cn(C[C@H]5O[C@@H](O[C@@H]6[C@@H](O)[C@H](N)C[C@H](N)[C@H]6O[C@H]6O[C@H](CN)[C@@H](O)[C@H](O)[C@H]6N)[C@H](O)[C@@H]5O[C@H]5O[C@@H](CN)[C@@H](O)[C@H](O)[C@H]5N)nn4)cc3)nn2)[C@H](N)[C@@H](O)[C@@H]1O	6.82					1.5 ×10⁸ /M						
NC[C@@H]1O[C@H](O[C@H]2[C@@H](O)[C@H](O[C@@H]3[C@@H](O)[C@H](N)C[C@H](N)[C@H]3O[C@H]3O[C@H](CN)[C@@H](O)[C@H](O)[C@H]3N)O[C@@H]2Cn2cc(-c3cccc(-c4cn(C[C@H]5O[C@@H](O[C@@H]6[C@@H](O)[C@H](N)C[C@H](N)[C@H]6O[C@H]6O[C@H](CN)[C@@H](O)[C@H](O)[C@H]6N)[C@H](O)[C@@H]5O[C@H]5O[C@@H](CN)[C@@H](O)[C@H](O)[C@H]5N)nn4)c3)nn2)[C@H](N)[C@@H](O)[C@@H]1O	6.96	6.89	6.74	6.85	6.61	1.4 ×10⁸ /M	1 ×10⁸ /M	1.3	6.9		Active	Active
